Results collected from several papers.
Target: TGF-beta receptor type-2 (TGFBR2, Homo sapiens, UniProt P37173)

For `O=C(NCC1CCOCC1)c1n[nH]cc1NC(=O)c1c(F)cccc1F`, the remaining binding was 100% (binding, competition with immobilised ligand; 1 µM).
For `N[C@H]1CCN(c2nccc(-c3cnn4ncccc34)n2)C1`, the remaining binding was 86% (binding; 1 µM).
For `CNCc1ccccc1-c1csc([C@H](C)Nc2nc(C)nc3cc(OC)c(OC)cc23)c1`, the remaining binding was 97% (cell-free assay, competition with immobilised ligand; 1 µM).
For `CN(C)c1nccc(-c2cnc3ncccn23)n1`, the remaining binding was 76% (binding; 1 µM).
The remaining binding of `O=C(c1ccc(Nc2ncc(Cl)c(-c3ccc(Cl)s3)n2)cc1)N1CCC(N2CCCC2)CC1` is reported as 100% (binding, competition with immobilised ligand; 1 µM).
The remaining binding of `O=C(N[C@H]1CCCCC/C=C\C2C[C@@]2(C(=O)O)NC(=O)[C@@H]2C[C@@H](Oc3ccncc3)CN2C1=O)OC1CCCC1` (stereo partly drawn) is reported as 85% (cell-free assay, competition with immobilised ligand; 1 µM).
For `CN(C)c1nccc(-c2cnn3ncccc23)n1`, the remaining binding was 73% (binding; 1 µM).
`CC1=C(C#N)[C@@H](c2ccc3[nH]nc(C)c3c2)C(C#N)=C(c2ccc(Cl)cc2)N1` has a remaining binding of 74.6% (cell-free assay, competition with immobilised ligand; 1 µM).
`Nc1ncc2c(n1)-c1c([nH]c3ccc(C#CC4CC4)cc13)CCCC2` gave a remaining binding of 100% (binding, competition with immobilised ligand; 1 µM).
For `CN(CCCC(F)(F)F)c1nccc(-c2cnn3ncccc23)n1`, the remaining binding was 73% (binding; 1 µM).
`O=C(NCCCN1CCOCC1)c1ccc(Nc2ncc(Cl)c(-c3ccc(Cl)s3)n2)cc1` gave a remaining binding of 100% (binding, competition with immobilised ligand; 1 µM).
For `CNC(=O)[C@@H]1CC[C@@H](n2c(-c3ccc4cnccc4c3)nc3ccc(C(=O)NCc4cccc(C(N)=O)c4)cc32)C1`, the remaining binding was 100% (binding, competition with immobilised ligand; 1 µM).
The remaining binding of `C[C@@H]1CCN(c2nccc(-c3cnn4ncccc34)n2)C1` is reported as 100% (binding; 1 µM).
For `COCCOc1nc(-c2ccc(Cl)nc2)nc2c1CN(C(=O)c1ncn3ccccc13)CC2`, the remaining binding was 94% (cell-free assay, competition with immobilised ligand; 0.1 µM).
With `Cc1cnc(Nc2ccc(C(=O)N3CCC(N4CCCC4)CC3)cc2)nc1-c1cc2ccccc2s1` the remaining binding was 61% (binding, competition with immobilised ligand; 1 µM).
`COc1ncc2cc3ccccc3nc2c1C#N` gave a remaining binding of 100% (cell-free assay, competition with immobilised ligand; 5 µM).
For `CCN1CCN(Cc2ccc(C(=O)Nc3ccc(C)c(Oc4ccc5c(c4)CC(=O)N5)c3)cc2C(F)(F)F)CC1`, the remaining binding was 100% (binding, competition with immobilised ligand; 1 µM).
With `O=C1CCc2cc(Nc3cc(OC4CCOCC4)c([N+](=O)[O-])cc3Cl)ccc2N1` the remaining binding was 98% (cell-free assay, competition with immobilised ligand; 1 µM).
`FC(F)(F)Oc1cccc(-c2cnc3ccc(-c4ccncc4)nn23)c1` has a remaining binding of 66% (cell-free assay, competition with immobilised ligand; 5 µM).
`F[C@@H]1CCN(c2nccc(-c3cnn4ncccc34)n2)C1` gave a remaining binding of 100% (binding; 1 µM).
For `O=C(O)[C@@H]1[C@@H](Cn2nnc3ccccc3c2=O)CC[C@H]1C(=O)c1ccc(OCCC2CCOCC2)cc1`, the remaining binding was 100% (cell-free assay, competition with immobilised ligand; 1 µM).
